Unmarked numbers belong to inactive results. Results filed as inconclusive are left out. Active and inactive are the calls of the source.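 The calls were made as follows, unless noted: active = inhibition over a set limit, the all-compound mean plus 3 SD, in both replicate runs; inconclusive = over that limit in just one replicate run; inactive = at or under that limit in both runs.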
Tests used:
[1] = OD615 S. cerevisiae growth inhibition, permissive medium, pilot counter-assay, permissive growth control for S. cerevisiae lifespan shortening project (AID 705;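 active = growth inhibition above 25% in both replicates, a cutoff set 3 SD above the mean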); conditions: OD615, 24 h, at 10 µM, hits give high values
Procedure, shortened: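 Test system: Saccharomyces cerevisiae strain carrying genetically modified DeaD replicative-lifespan system; buffer or medium: SC raffinose/galactose permissive medium; dosing: one dose 10 µM, DMSO 0.25% final; times: 24 h exposure, 30 °C; measured by: OD at 615 nm; read-out basis: growth inhibition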

[2] = Restrictive medium S. cerevisiae growth inhibition, OD615, pilot screen of yeast lifespan reduction project, restrictive growth control (AID 706;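 active = growth inhibition above a set limit, 3 SD over mean compound inhibition, in both replicates, cut at about 43% in these data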;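 also: modified DeaD lifespan yeast strain shifted to restrictive glucose medium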); conditions: OD615, 48 h, at 10 µM, hits give high values
Procedure, shortened: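 material = engineered S. cerevisiae DeaD strain | buffer or medium = glucose-based CSMM-D restrictive medium | dosing = one concentration, 10 µM final, 0.25% DMSO | schedule = 4 h pre-growth plus 48 h compound exposure, 30 °C | detection = OD615 absorbance reading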

[3] = viability gain of MRP-1-high H69AR cells under doxorubicin, pilot screen, MRP-1 activator project, CellTiter-Glo, duplicate (AID 807;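 active = viability increase at or above a cutoff of the median across tested compounds plus 3 SD, cut at about 8.5% in these data, passing the limit was not always enough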;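 also: compound pretreatment 18-22 h then 72 h combined with doxorubicin; 0% = doxorubicin alone and 100% = vehicle without doxorubicin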); conditions: H69AR viability with doxorubicin, CellTiter-Glo luminescence; at 10 µM; hits give high values
[4] = growth suppression of beta-catenin knockout HCT116, pilot screen, human colon tumor cells (AID 823;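 active = cell viability at or below a set limit in both duplicate runs, the limit being the all-compound median minus 4 SD, cut at about 23% in these data, passing the limit was not always enough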;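 also: 0% = wells killed by 20 µM Hyamine and 100% = untreated DMSO cell wells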); conditions: CellTiter-Glo, 60 h, at 10 µM, hits give low values
[5] = growth suppression of PTEN-deleted HCT116, pilot screen, cell-based, HCT116 clonal line, CellTiter-Glo (AID 824;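 active = viability at or below 27.92% in each of two runs, the all-compound median minus 4 SD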;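 also: 0% = 20 µM Hyamine control and 100% = vehicle cell control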); conditions: 60 h, at 10 µM, hits give low values
[6] = inhibitors of the yeast RAM network, pilot screen, dse1pr::URA3 reporter, 5-FOA selection (AID 869);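 also: 0% = DMSO wells with no growth and 100% = 10 µM 1-NA-PP1 with full growth; RAM network block rescues cells from 5-FOA so hits raise OD615 growth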; conditions: S. cerevisiae dse1pr::URA3 5-FOA growth, OD615, 2 d; at 10 µM; hits give high values; strain carries analog-sensitive mutant Cbk1 kinase
[7] = RAM signaling pathway blockade in yeast – S. cerevisiae, Pdr1DBD-CYC8 efflux-inhibited sensitized strain, primary screen (AID 1298;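 active = RAM network inhibition above 8.4% in each of two replicates, 3 SD over the compound average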;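 also: 0% = DMSO untreated cells without growth and 100% = 10 µM 1-NA-PP1 full growth; higher means more yeast growth rescued from 5-FOA killing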); conditions: S. cerevisiae cbk1-as DSE1-URA3 strain, 5-FOA growth OD615, 2 d; at 50 µM; hits give high values

Row | Structure (SMILES) | growth inhibition [1] [%] | growth inhibition [2] [%] | viability increase [3] [%] | viability [4] | viability [5] | inhibition [6] [%] | RAM network inhibition [7] [%]
1 | O=C(Cn1c(=O)oc2cc(S(=O)(=O)N3CCc4ccccc43)ccc21)NC1CCCC1 | -3.26 | 2.94 | -1.06 | 78.8% | 73.9% | 2.91 | 0.88
2 | CCN1CCN(C(=O)c2cc3c(s2)-c2ccccc2S(=O)(=O)C3)CC1 | -4.69 | -9.1 | -2.15 | 99.6% | 92.5% | 2.36 | 0.72
3 | CC1CN(c2nc3c(c(=O)[nH]c(=O)n3C)n2Cc2ccccc2F)CC(C)O1 (stereo not given) | -3.05 | 2.61 | -1.3 | 99.1% | 90.7% | 1.68 | 0.95
4 | Cc1ccccc1N(CC(=O)NCCSCc1ccco1)S(C)(=O)=O | -4.43 | -7.72 | -3.94 | 93.1% | 95.5% | -0.58 | 7.43
5 | COc1ccc(NC(C)=O)cc1NC(=O)CSc1nnc(-c2ccncc2)n1C | -5.57 | -7.07 | -1.99 | 96.6% | 106% | 0.24 | 0.2
6 | COc1ccc(-n2c(Cc3cc(=O)[nH]c(=O)[nH]3)nnc2SCC(=O)Nc2ccccc2)cc1 | 5.82 | 3.9 | 0.25 | 105% | 98.7% | 0.48 | 2.13
7 | CCN(CC)CCCNC(=O)Cn1ncc2c(=O)oc3ccc(C)cc3c21 | -23.9 | -25.6 | -1.87 | 101% | 92.3% | 2.04 | 5.92
8 | Cc1ccnc(SCCn2c(N(C)Cc3ccccc3)nc3c2c(=O)n(C)c(=O)n3C)n1 | -15.3 | -13 | -0.84 | 93.3% | 88.7% | -0.475 | 5.55
9 | Cn1c(=O)oc2cc(S(=O)(=O)NCc3ccccn3)ccc21 | -20.9 | -20.2 | 0.44 | 96.5% | 101% | 3.3 | 4.32
10 | COc1ccc(C2C(C(=O)N3CCN(c4ccccc4)CC3)c3ccccc3C(=O)N2C)cc1 (stereo not given) | -13.4 | -17.6 | -4.08 | 69.6% | 74.9% | 2.13 | 2.38
11 | Nc1ccc2nc(-c3ccc(Cl)cc3)[nH]c2c1 | -13 | -10.7 | -8.6 | 73.4% | 75.3% | 0.935 | 4.58
12 | CCOC(=O)C1CCCN(C(=O)c2ccco2)C1 (stereo not given) | -11.6 | -12.6 | -3.01 | 93.7% | 102% | 2.3 | 0.62
13 | Cc1cc(C)n(-c2nncc(-c3ccccc3)n2)n1 | 14 | 34.6 | -2.22 | 98.9% | 95.6% | 1.86 | 0.92
14 | CCOC(=O)CSC1=C(C#N)C(c2ccc(C)s2)CC(=O)N1 (stereo not given) | -9.3 | -13.3 | -5.84 | 15.9% (active) | 16% (active) | 1.54 | 0.22
15 | CC1=Nc2ccc(C)cc2N(Cc2ccccc2)C(=O)C1 | -10.2 | -5.19 | 0.47 | 101% | 93.8% | 0.545 | 2.83
16 | COc1ccc(OC)c(NC(=O)Nc2ccccc2C)c1 | -3.12 | -16.3 | -3.16 | 102% | 95.9% | 1.13 | 1.79
17 | Cn1c(=O)c2c(nc(N3CCCCCC3)n2CCSc2nc3ccccc3o2)n(C)c1=O | -6.38 | -18.4 | -6.62 | 80.4% | 83% | 1.14 | 2.45
18 | Cc1ccc(-c2ccc(CCC(=O)O)n2CC(=O)O)cc1 | -3.08 | -11.2 | -1.34 | 98.7% | 107% | 1.36 | 1.3
19 | CC1(C)Cc2c(C#N)c(NCCCO)nc(-c3ccccc3)c2CO1 | -7.54 | -20.9 | -4.65 | 88% | 85.3% | 0.25 | -0.94
20 | COCCNC(=O)c1cc(-c2ccc(Cl)c(Cl)c2)on1 | -2.25 | -1.81 | -0.93 | 82.5% | 87.8% | 0.18 | 5.68
21 | O=C(COC(=O)c1ccco1)Nc1ccc(Br)cc1 | -15.4 | -14.3 | -1.81 | 93.5% | 99.3% | 1.45 | 2.21
22 | COC(=O)c1nc2n(n1)C(c1cccc(Cl)c1)C1=C(CC(C)(C)CC1=O)N2 (stereo not given) | 2.12 | -2.75 | -2.72 | 98.7% | 99.8% | 0.75 | -0.77
23 | O=C(NC1CCCc2ccccc21)C1CCN(c2c(N3CCCC3)c(=O)c2=O)CC1 (stereo not given) | -5.2 | -2.66 | -3.06 | 92.4% | 90% | 1.51 | -0.37
24 | CSc1cccc(NC(=O)CN(c2ccc(C)cc2C)S(C)(=O)=O)c1 | -12.5 | -9.39 | -1.07 | 76.8% | 67.8% | 1.02 | 2.43
25 | Cc1cccc(CSc2nnc(Cn3c(=O)sc4ccccc43)n2C)c1 | -2.34 | 1.82 | -1.45 | 86.4% | 87.3% | -0.065 | 4.9

— PubChem BioAssay
